From ChEMBL document CHEMBL1772940, “Design and synthesis of potent and selective aldose reductase inhibitors based on pyridylthiadiazine scaffold” (Eur J Med Chem, 2011)

Assays:
[1] = target: Aldo-keto reductase family 1 member B1 (Rattus norvegicus, UniProt P07943); assay: Inhibition of Wistar rat lens aldose reductase 2 by spectrophotometric analysis
Method in brief: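 Partially purified lens enzyme (homogenized in cold water, centrifuged 30 min at 0–4 °C, ammonium sulfate 40/50/75% cuts). Mix without DL-glyceraldehyde was preincubated 10 min at 32 °C; the NADPH drop was read at 340 nm at 32 °C in pH 6.2 phosphate, with the substrate-free rate subtracted. At least four concentrations (10^-4–10^-8 M), triplicate; IC50 from log concentration-response regression.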

[2] = test system: Aldehyde reductase AKR1A1 (Rattus norvegicus); assay: Inhibition of Wistar rat kidney aldehyde reductase at 50 uM by spectrophotometric analysis

SMILES | IC50 [1] | inhibition [2]
O=C(O)CN1CN(Cc2cccc([N+](=O)[O-])c2)S(=O)(=O)c2cc(Cl)cnc21 | 93 nM | 40.2%
O=C(O)CN1CN(Cc2ccc(C(F)(F)F)cc2)S(=O)(=O)c2cc(Cl)cnc21 | 1010 nM | 42.3%
Cc1cnc2c(c1)S(=O)(=O)N(Cc1cc(F)c(F)cc1F)CN2CC(=O)O | 84 nM | 35.4%
COc1ccc(CN2CN(CC(=O)O)c3ncc(C)cc3S2(=O)=O)cc1 | 6270 nM | 17.7%
O=C(O)CN1CN(Cc2ccc(Br)cc2F)S(=O)(=O)c2cc(Br)cnc21 | 69 nM | 44.9%
Cc1cnc2c(c1)S(=O)(=O)N(Cc1cccc([N+](=O)[O-])c1)CN2CC(=O)O | 143 nM | 23.2%
O=C(O)CN1CN(Cc2cc(F)c(F)cc2F)S(=O)(=O)c2cc(Br)cnc21 | 66 nM | 44.2%
COc1ccc(CN2CN(CC(=O)O)c3ncc(Br)cc3S2(=O)=O)cc1 | 11300 nM | 27.9%
COc1ccc(CN2CN(CC(=O)O)c3ncc(Cl)cc3S2(=O)=O)cc1 | 6540 nM | 32.3%
O=C(O)CN1CN(Cc2ccc(C(F)(F)F)cc2)S(=O)(=O)c2cc(Br)cnc21 | 965 nM | 43.3%
Cc1cnc2c(c1)S(=O)(=O)N(Cc1ccc(Br)cc1F)CN2CC(=O)O | 127 nM | 24.6%
O=C(O)CN1CN(Cc2ccc(Br)cc2F)S(=O)(=O)c2cc(Cl)cnc21 | 44 nM | 36.6%
O=C(O)CN1CN(Cc2cccc([N+](=O)[O-])c2)S(=O)(=O)c2cc(Br)cnc21 | 98 nM | 31.5%
O=C(O)CN1CN(Cc2cc(F)c(F)cc2F)S(=O)(=O)c2cc(Cl)cnc21 | 38 nM | 36.5%
Cc1cnc2c(c1)S(=O)(=O)N(Cc1ccc(C(F)(F)F)cc1)CN2CC(=O)O | 1000 nM | 20.5%
